From PubChem BioAssay
STAT1 blocker – STAT1 signaling inhibitors, primary screen, cell-based, HTS, luciferase reporter; inhibition, % at 5.5 µM; hit rate 0.35% among 200,000; NIH 3T3 STAT1-luciferase reporter, IFN-gamma, luminescence;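 active = inhibition above a set limit, the mean inhibition across all tested compounds plus 3 SD, cut at about 34% in these data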;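 note: 0% = IFN-gamma with DMSO and 100% = IFN-gamma with 300 µM nifuroxazide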
STAT3 inh-1 – IL-6 driven STAT3 reporter inhibitors, primary screen, U3A cells, luciferase, luminescence, MLSCN library. IL-6 STAT3-luciferase reporter; host cell line lacks STAT1. inhibition, % at 5.5 µM. hit rate 0.89% among 190,000. AID 862, 2007;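 active = inhibition above the mean inhibition across all screened compounds plus 3 SD, cut at about 44% in these data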;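 note: 0% = DMSO only wells and 100% = 100 µM nifuroxazide control wells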
STAT3 act – IL-6 driven STAT3 reporter potentiators, primary screen, U3A cells, luciferase, luminescence, MLSCN library; IL-6 STAT3-luciferase reporter; 100% = signal with IL-6 EC80 alone; hit rate 0.91% among 190,000; activation (% of control), % at 5.6 µM;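 active = activation above the screen-wide mean of compound activation plus 3 SD, cut at about 130% in these data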;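 note: 0% = background luminescence of wells with medium and substrate only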
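Test system: Human STAT1-deficient U3A cells with stable STAT3-luciferase reporter | Also added: Interleukin-6, 33 ng/mL | Timing: Compound pre-incubation 1 h before IL-6, then 6 h stimulation at 37 °C | Technique: Luciferase reporter luminescence | Read-out: Percent of IL-6-only median luminescence | Benchmarks: IL-6-only wells as 100% reference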
STAT1 activator – STAT1 signaling activators, primary screen, cell-based, HTS, luciferase reporter | AID 932, 2007 | hit rate 2.6% among 200,000 | NIH 3T3 STAT1-luciferase reporter, IFN-gamma, luminescence; 100% = IFN-gamma alone, no compound | activation (% of control), % at 5.5 µM;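 active = activation above the screen-wide mean activation plus 3 SD, cut at about 130% in these data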;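 note: raw ratio to IFN-gamma control signal so 100% means no change and 0% no light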
NF-kB expr up – activators of NF-kB expression in neurons, primary screen, cell-based, HTS; fold change at 12.5 µM; human neuronal cells, NF-kB reporter expression; active compounds read high; hit rate 1.6% among 190,000; in the data active = fold change above about 3.3
APP 5'UTR act – activators of APP 5'UTR luciferase reporter, primary screen, SH-SY5Y cells. SH-SY5Y APP 5'UTR luciferase reporter, luminescence; zero percent = DMSO vehicle wells. activation, % at 2 µM. hit rate 1% among 190,000;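 active = activation above a set limit, based on mean plus 3 SD of controls, cut at about 140% in these data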
STAT3 inh-2 – STAT3 reporter inhibitors, retest of hits, confirmation, U3A cells, luciferase, luminescence; shares compounds with STAT3 inh-1; IL-6 STAT3 luciferase reporter; cell line lacks STAT1; inhibition, % at 5.7 µM; hit rate 45% among 1,200; AID 1265, 2008;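 active = inhibition above the hit cutoff computed for the primary STAT3 screen, cut at about 44% in these data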;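 note: 0% = IL-6 plus DMSO and 100% = IL-6 plus nifuroxazide control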
NFkB inh 2 – NF-kB reporter inhibitors in human cells, confirmation, counter-screen for STAT3 inhibitor project, cell-based, HEK293T, luciferase, TNF-alpha stimulus; shares compounds with STAT3 inh-1; TNF-alpha induced; inhibition, % at 5.7 µM; hit rate 36% among 1,200; AID 1308, 2008;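 active = inhibition above the mean of solvent-only control wells plus 3 SD, cutoff set per campaign, cut at about 13% in these data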;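 note: 0% = TNF-alpha with DMSO and 100% = TNF-alpha with MG high control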
STAT1 inh 2 – STAT1 reporter inhibitors, IFN-gamma induced, confirmation, counter-screen for STAT3 inhibitor project, cell-based, NIH 3T3, luciferase luminescence | shares compounds with STAT3 inh-1 | NIH 3T3 STAT1-luciferase reporter | inhibition, % at 5.7 µM | hit rate 27% among 1,200 | AID 1317, 2008;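 active = inhibition above the mean plus 3 SD of solvent-only control wells, limit set per screening run, cut at about 16% in these data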;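 note: 0% = DMSO with IFN-gamma and 100% = nifuroxazide control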
Starred values were filed as active, the others as inactive; . = no result shown. A selection: hits, their analogues and other compounds. The true share with any hit is near 4.9%.

SMILES	STAT1 blocker	STAT3 inh-1	STAT3 act	STAT1 activator	NF-kB expr up	APP 5'UTR act	STAT3 inh-2	NFkB inh 2	STAT1 inh 2
CCOc1cccc(/C=N/NC(=S)Nc2ccccc2[N+](=O)[O-])c1O	15	69*	43	85	0.48	82	24	-8	-32
O=C(Nc1ccc2c(c1)CCC2)C1CCN(c2c3c(nc4ncnn24)CCC3)CC1	28	24	81	75	0.41	8	.	.	.
CCc1c(C)nc2ncnn2c1NCCc1ccc(Cl)cc1	23	54*	56	77	0.89	-5	59*	16*	25*
Cn1cc([N+](=O)[O-])c(C(=O)Nc2nc(-c3ccc(Cl)cc3)cs2)n1	24	60*	53	79	1.2	-96	35	18*	11
O=C(N/N=C/c1ccccc1)c1n[nH]c2c1CCCC2	-5	56*	58	102	1	105	15	-7	-86
Cc1cccc(NC(=O)/C(C#N)=C\c2cc(C)n(-c3ccc(C(=O)O)cc3)c2C)c1	-3	28	82	103	1.4	30	.	.	.
S=C(Nc1ccc2nc(-c3ccccn3)c(-c3ccccn3)nc2c1)N1CCCCC1	2	1	101	97	0.95	-6	.	.	.
COc1ccc(S(=O)(=O)N2CCCCC2)cc1NC(=O)CSc1nccn1C	8	3	101	92	1.2	5	.	.	.
COc1ccccc1-c1ccc(SCc2ccccc2)nn1	-20	12	94	119	1.9	35	.	.	.
CCN(CC)C(=S)Sc1c(-c2ccccc2)c2cc(Cl)ccc2[nH]c1=O	-3	-5	108	103	1.4	-4	.	.	.
COc1ccc(CN(C(=O)c2cccs2)C(C(=O)NC2CCCCC2)c2ccc3ncccc3c2)cc1 (centres undefined)	22	-8	112	79	0.51	22	.	.	.
Clc1ccc(CSc2nnc(Cn3cnc4ccccc43)o2)cc1	12	63*	48	102	0.82	5	45*	12	8
COc1ccc(/C=N\n2nnc3ccccc32)cc1	31	93*	25	70	3.1	191*	62*	32*	-14
CN(C(=O)c1ccccc1)c1nc2ccccc2s1	-42	56*	54	139*	4.1*	215*	10	-38	-120
Cc1cc(N2C(=O)C3C4CCC(C4)C3C2=O)no1 (centres undefined)	-3	7	99	100	1	9	.	.	.
NC(=S)n1[nH]c(-c2ccccc2)c(N=Nc2ccccc2C(=O)N2CCOCC2)c1=O	-6	-1	104	104	0.93	-20	.	.	.
CCOc1cc(S(=O)(=O)NCc2ccncc2)ccc1Cl	34	84*	28	69	0.91	-2	85*	34*	27*
Cc1cccc2cc3c(N)c(C#N)sc3nc12	-11	50*	64	110	1	-16	29	-7	-27
O=C(Nc1nc(-c2cccs2)cs1)c1cc2ccccc2oc1=O	-7	19	88	106	1.4	2	.	.	.
O=C(NC1CCCCCCC1)c1cc(COc2ccc3ncccc3c2)on1	30	79*	37	72	0.68	-4	75*	27*	17*
CC(=O)N1CCc2cc(S(=O)(=O)NC3CCCc4ccccc43)ccc21 (centres undefined)	19	48*	62	83	0.7	1	46*	1	9
CCOC(=O)c1c(C)[nH]c(C(=O)Nc2ccc(C)c(Cl)c2)c1C	-27	-4	101	128	3.8*	163*	.	.	.
O=S(=O)(c1ccccc1)N1CCN(c2nc3ccccc3s2)CC1	-6	8	98	105	1.3	14	.	.	.
COc1cc(CSc2nnnn2-c2ccc(C)cc2)cc(OC)c1OC	22	69*	46	79	0.71	7	70*	26*	22*
COc1ccc(N(C(=O)CCl)C(C(=O)NCCc2ccccc2)c2cccs2)cc1 (centres undefined)	24	62*	47	78	0.09	-16	92*	-2	21*
SMILES	STAT1 blocker	STAT3 inh-1	STAT3 act	STAT1 activator	NF-kB expr up	APP 5'UTR act	STAT3 inh-2	NFkB inh 2	STAT1 inh 2
Cc1nn(C2CCS(=O)(=O)C2)c(Cl)c1/C=C/C(=O)OCC(=O)c1cc(C)n(-c2ccc(F)cc2)c1C (centres undefined)	5	39	67	96	0.76	-21	.	.	.
CCCCCn1c(=O)[nH]c2cc(C(=O)N3CCN(Cc4ccc5c(c4)OCO5)CC3)ccc2c1=O	15	87*	28	86	0.62	0	88*	42*	23*
CCOc1ccc(N=c2scc(-c3ccc(OC)cc3)n2CCO)cc1	3	59*	54	98	0.91	30	18	-2	-5
CNC(=S)NNc1ccccc1[N+](=O)[O-]	-6	-13	117	103	0.89	15	.	.	.
Fc1ccc(/C=C2\CCCC3=C2Nc2ncnn2C3c2ccc(F)cc2)cc1 (centres undefined)	5	45*	63	96	0.28	-56	32	3	19*
COc1ccc(NC(=O)c2cc3ccccn3n2)cc1	-23	46*	67	120	6*	149*	20	-29	-96
Cn1c(-c2sc3ccccc3c2Cl)n[nH]c1=S	-1	8	95	101	1.1	6	.	.	.
COc1ccc(C(=O)Nc2ccc3c(c2)OCCO3)cc1	9	66*	48	92	6*	156*	12	-19	-90
CC(=O)Nc1ccc(SCC(=O)c2cc(C)n(-c3ccccc3)c2C)cc1	-45	44*	61	141*	0.46	99	13	-46	-118
CSc1nc(C)c(C(=O)C[n+]2ccc(C)cc2)cc1C#N	-3	2	105	102	0.9	7	.	.	.
CC12CCCCC1N(O)C(=O)C(=O)N2O (centres undefined)	1	-10	104	99	1	3	.	.	.
COc1ccccc1NC(=O)Nc1ccc(Br)cn1	10	-4	110	92	1.2	-2	.	.	.
C=CCNc1cc(C)oc(=O)c1C(=O)CCC	4	-5	110	97	1.1	9	.	.	.
CCOc1ccccc1NC(=O)C1=C(C)NC(=O)NC1c1cccc(OC)c1OC (centres undefined)	5	-1	103	95	1	11	.	.	.
Cc1cc(N2CCOCC2)n2ncc(-c3ccccc3)c2n1	32	66*	47	71	0.81	142*	23	5	-79
